Data reported in ChEMBL document CHEMBL1157665, “Novel 4-thiazolidinone derivatives as potential antifungal and antibacterial drugs” (2010).
Values after ≈ are worked out from the molar mass of the structure shown.

How the values were obtained:
[1] = tested on: Trichoderma viride; test: Antifungal activity against Trichoderma viride IAM 5061 after 72 hrs by serial dilution method; format: functional; details: IAM 5061, 72 h
Outline: (§1)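 Fungi were kept on malt agar at 4 °C and sub-cultured monthly. Spores were washed off the agar with sterile 0.85% saline containing 0.1% Tween 80 (v/v). Modified microdilution in 96-well plates. MIC is the lowest concentration with no visible growth under the binocular microscope. Inoculum checked on malt agar for contamination and validity.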

[2] = tested on: Aspergillus fumigatus; test: Antifungal activity against Aspergillus fumigatus plant isolate after 72 hrs by serial sub-cultivation method
[3] = tested on: Proteus mirabilis; test: Antibacterial activity against Proteus mirabilis after 72 hrs by serial sub-cultivation method; format: functional
Outline: (§2)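 MBC was found by serial sub-cultivation of 2 µl from the MIC wells into plates holding 100 µl broth per well, then incubation for 72 h. MBC is the lowest concentration with no visible growth, i.e. 99.5% killing of the original inoculum. Bacterial inoculum was 1.0 × 10^4 cfu per well in LB broth. Duplicate, repeated three times.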

[4] = tested on: Escherichia coli; test: Antibacterial activity against Escherichia coli ATCC 35210 after 24 hrs; format: functional; details: ATCC 35210, 24 h
Outline: (§3)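 Broth microdilution MIC in 96-well plates. Compounds in LB broth with bacterial inoculum of 1.0 × 10^4 cfu per well, from suspensions adjusted with sterile saline to 1.0 × 10⁵ CFU/ml. Incubated 24 h at […] as printed. MIC taken as the lowest concentration with no visible growth under the binocular microscope. OD at 655 nm also read against blank. Streptomycin and ampicillin as positive controls. Duplicate, repeated three times.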

[5] = tested on: Listeria monocytogenes; test: Antibacterial activity against Listeria monocytogenes NCTC 7973 after 24 hrs; format: functional; details: NCTC 7973, 24 h; outline: as §3
[6] = tested on: Bacillus cereus; test: Antibacterial activity against Bacillus cereus clinical isolate after 24 hrs; format: functional; outline: as §3
[7] = tested on: Aspergillus fumigatus; test: Antifungal activity against Aspergillus fumigatus plant isolate after 72 hrs by serial dilution method
[8] = tested on: Penicillium ochrochloron; test: Antifungal activity against Penicillium ochrochloron ATCC 9112 after 72 hrs by serial sub-cultivation method; format: functional; details: ATCC 9112, 72 h
Outline: (§4)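 MFC was found by serial sub-cultivation of 2 µl into plates holding 100 µl broth per well, then incubation 72 h at 28 °C. MFC is the lowest concentration with no visible growth, taken as 99.5% killing of the original inoculum. Spore inocula came from malt agar cultures washed with 0.85% saline and 0.1% Tween 80.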

[9] = tested on: Listeria monocytogenes; test: Antibacterial activity against Listeria monocytogenes NCTC 7973 after 72 hrs by serial sub-cultivation method; format: functional; details: NCTC 7973, 72 h; outline: as §2
[10] = tested on: Penicillium ochrochloron; test: Antifungal activity against Penicillium ochrochloron ATCC 9112 after 72 hrs by serial dilution method; format: functional; details: ATCC 9112, 72 h; outline: as §1
[11] = tested on: Talaromyces funiculosus; test: Antifungal activity against Penicillium funiculosum ATCC 36839 after 72 hrs by serial sub-cultivation method; format: functional; details: ATCC 36839, 72 h; outline: as §4
[12] = tested on: Escherichia coli; test: Antibacterial activity against Escherichia coli ATCC 35210 after 72 hrs by serial sub-cultivation method; format: functional; details: ATCC 35210, 72 h; outline: as §2
[13] = tested on: Fulvia fulva; test: Antifungal activity against Fulvia fulva TK 5318 after 72 hrs by serial dilution method; format: functional; details: TK 5318, 72 h; outline: as §1
[14] = tested on: Proteus mirabilis; test: Antibacterial activity against Proteus mirabilis after 24 hrs; format: functional; outline: as §3
[15] = tested on: Aspergillus versicolor; test: Antifungal activity against Aspergillus versicolor ATCC 11730 after 72 hrs by serial sub-cultivation method; format: functional; details: ATCC 11730, 72 h; outline: as §4
[16] = tested on: Pseudomonas aeruginosa; test: Antibacterial activity against Pseudomonas aeruginosa ATCC 27853 after 24 hrs; format: functional; details: ATCC 27853, 24 h; outline: as §3
[17] = tested on: Salmonella typhimurium; test: Antibacterial activity against Salmonella Typhimurium ATCC 13311 after 72 hrs by serial sub-cultivation method; format: functional, Salmonella enterica subsp. enterica serovar Typhimurium; details: Salmonella enterica, ATCC 13311, 72 h; outline: as §2
[18] = tested on: Aspergillus niger; test: Antifungal activity against Aspergillus niger ATCC 6275 after 72 hrs by serial sub-cultivation method; format: functional; details: ATCC 6275, 72 h; outline: as §4
[19] = tested on: Fulvia fulva; test: Antifungal activity against Fulvia fulva TK 5318 after 72 hrs by serial sub-cultivation method; format: functional; details: TK 5318, 72 h; outline: as §4
[20] = tested on: Micrococcus flavus; test: Antibacterial activity against Micrococcus flavus ATCC 10240 after 72 hrs by serial sub-cultivation method; format: functional; details: ATCC 10240, 72 h; outline: as §2
[21] = tested on: Micrococcus flavus; test: Antibacterial activity against Micrococcus flavus ATCC 10240 after 24 hrs; format: functional; details: ATCC 10240, 24 h; outline: as §3
[22] = tested on: Aspergillus flavus; test: Antifungal activity against Aspergillus flavus ATCC 9643 after 72 hrs by serial sub-cultivation method; format: functional; details: ATCC 9643, 72 h; outline: as §4
[23] = tested on: Bacillus cereus; test: Antibacterial activity against Bacillus cereus clinical isolate after 72 hrs by serial sub-cultivation method; format: functional; outline: as §2
[24] = tested on: Salmonella typhimurium; test: Antibacterial activity against Salmonella Typhimurium ATCC 13311 after 24 hrs; format: functional, Salmonella enterica subsp. enterica serovar Typhimurium; details: Salmonella enterica, ATCC 13311, 24 h; outline: as §3
[25] = tested on: Staphylococcus aureus; test: Antibacterial activity against Staphylococcus aureus ATCC 6538 after 72 hrs by serial sub-cultivation method; format: functional; details: ATCC 6538, 72 h; outline: as §2
[26] = tested on: Trichoderma viride; test: Antifungal activity against Trichoderma viride IAM 5061 after 72 hrs by serial sub-cultivation method; format: functional; details: IAM 5061, 72 h; outline: as §4
[27] = tested on: Talaromyces funiculosus; test: Antifungal activity against Penicillium funiculosum ATCC 36839 after 72 hrs by serial dilution method; format: functional; details: ATCC 36839, 72 h; outline: as §1
[28] = tested on: Aspergillus niger; test: Antifungal activity against Aspergillus niger ATCC 6275 after 72 hrs by serial dilution method; format: functional; details: ATCC 6275, 72 h; outline: as §1
[29] = tested on: Staphylococcus aureus; test: Antibacterial activity against Staphylococcus aureus ATCC 6538 after 24 hrs; format: functional; details: ATCC 6538, 24 h; outline: as §3
[30] = tested on: Aspergillus versicolor; test: Antifungal activity against Aspergillus versicolor ATCC 11730 after 72 hrs by serial dilution method; format: functional; details: ATCC 11730, 72 h; outline: as §1
[31] = tested on: Pseudomonas aeruginosa; test: Antibacterial activity against Pseudomonas aeruginosa ATCC 27853 after 72 hrs by serial sub-cultivation method; format: functional; details: ATCC 27853, 72 h; outline: as §2
[32] = tested on: Aspergillus flavus; test: Antifungal activity against Aspergillus flavus ATCC 9643 after 72 hrs by serial dilution method; format: functional; details: ATCC 9643, 72 h; outline: as §1

Question: How did the MIC [1] turn out when COc1cc(/C=C2\S/C(=N\c3nc(C45CC6CC(CC(C6)C4)C5)cs3)NC2=O)ccc1O was run?
Answer: 11 µM (≈ 5.14 µg/mL)

Question: And the MFC [2]?
Answer: 21.9 µM (≈ 10.2 µg/mL)

Question: And the MBC [3]?
Answer: 65.7 µM (≈ 30.7 µg/mL)

Question: What about the MIC [4] of the same molecule?
Answer: 11 µM (≈ 5.14 µg/mL)

Question: What about the MIC [5] of the same molecule?
Answer: 11 µM (≈ 5.14 µg/mL)

Question: What about the MIC [6] of the same molecule?
Answer: 11 µM (≈ 5.14 µg/mL)

Question: And the MIC [7]?
Answer: 16.4 µM (≈ 7.67 µg/mL)

Question: What about the MFC [8] of the same molecule?
Answer: 21.9 µM (≈ 10.2 µg/mL)

Question: What about the MBC [9] of the same molecule?
Answer: 21.9 µM (≈ 10.2 µg/mL)

Question: What about the MIC [10] of the same molecule?
Answer: 16.4 µM (≈ 7.67 µg/mL)

Question: What about the MFC [11] of the same molecule?
Answer: 21.9 µM (≈ 10.2 µg/mL)

Question: What about the MBC [12] of the same molecule?
Answer: 16.4 µM (≈ 7.67 µg/mL)

Question: And the MIC [13]?
Answer: 11 µM (≈ 5.14 µg/mL)

Question: What about the MIC [14] of the same molecule?
Answer: 43.8 µM (≈ 20.5 µg/mL)

Question: And the MFC [15]?
Answer: 21.9 µM (≈ 10.2 µg/mL)

Question: And the MIC [16]?
Answer: 16.4 µM (≈ 7.67 µg/mL)

Question: And the MBC [17]?
Answer: 43.8 µM (≈ 20.5 µg/mL)

Question: And the MFC [18]?
Answer: 21.9 µM (≈ 10.2 µg/mL)

Question: What about the MFC [19] of the same molecule?
Answer: 21.9 µM (≈ 10.2 µg/mL)

Question: What about the MBC [20] of the same molecule?
Answer: 21.9 µM (≈ 10.2 µg/mL)

Question: And the MIC [21]?
Answer: 11 µM (≈ 5.14 µg/mL)

Question: And the MFC [22]?
Answer: 21.9 µM (≈ 10.2 µg/mL)

Question: And the MBC [23]?
Answer: 21.9 µM (≈ 10.2 µg/mL)

Question: What about the MIC [24] of the same molecule?
Answer: 21.9 µM (≈ 10.2 µg/mL)

Question: What about the MBC [25] of the same molecule?
Answer: 43.8 µM (≈ 20.5 µg/mL)

Question: And the MFC [26]?
Answer: 21.9 µM (≈ 10.2 µg/mL)

Question: What about the MIC [27] of the same molecule?
Answer: 16.4 µM (≈ 7.67 µg/mL)

Question: What about the MIC [28] of the same molecule?
Answer: 16.4 µM (≈ 7.67 µg/mL)

Question: And the MIC [29]?
Answer: 21.9 µM (≈ 10.2 µg/mL)

Question: What about the MIC [30] of the same molecule?
Answer: 16.4 µM (≈ 7.67 µg/mL)

Question: What about the MBC [31] of the same molecule?
Answer: 43.8 µM (≈ 20.5 µg/mL)

Question: What about the MIC [32] of the same molecule?
Answer: 16.4 µM (≈ 7.67 µg/mL)

Question: Which MIC [1] does the source give for COc1ccc(/C=C2\S/C(=N\c3nc(C45CC6CC(CC(C6)C4)C5)cs3)NC2=O)cc1 here?
Answer: 11.6 µM (≈ 5.24 µg/mL)

Question: What about the MFC [2] of the same molecule?
Answer: 23.1 µM (≈ 10.4 µg/mL)

Question: And the MBC [3]?
Answer: 69.3 µM (≈ 31.3 µg/mL)

Question: What about the MIC [4] of the same molecule?
Answer: 11.6 µM (≈ 5.24 µg/mL)

Question: What about the MIC [5] of the same molecule?
Answer: 23.1 µM (≈ 10.4 µg/mL)

Question: And the MIC [6]?
Answer: 23.1 µM (≈ 10.4 µg/mL)

Question: What about the MIC [7] of the same molecule?
Answer: 17.3 µM (≈ 7.81 µg/mL)

Question: And the MFC [8]?
Answer: 23.1 µM (≈ 10.4 µg/mL)

Question: What about the MBC [9] of the same molecule?
Answer: 46.2 µM (≈ 20.9 µg/mL)

Question: What about the MIC [10] of the same molecule?
Answer: 11.6 µM (≈ 5.24 µg/mL)

Question: What about the MFC [11] of the same molecule?
Answer: 23.1 µM (≈ 10.4 µg/mL)

Question: And the MBC [12]?
Answer: 23.1 µM (≈ 10.4 µg/mL)

Question: What about the MIC [13] of the same molecule?
Answer: 5.8 µM (≈ 2.62 µg/mL)

Question: What about the MIC [14] of the same molecule?
Answer: 46.2 µM (≈ 20.9 µg/mL)

Question: What about the MFC [15] of the same molecule?
Answer: 23.1 µM (≈ 10.4 µg/mL)

Question: And the MIC [16]?
Answer: 11.6 µM (≈ 5.24 µg/mL)

Question: What about the MBC [17] of the same molecule?
Answer: 23.1 µM (≈ 10.4 µg/mL)

Question: And the MFC [18]?
Answer: 23.1 µM (≈ 10.4 µg/mL)

Question: What about the MFC [19] of the same molecule?
Answer: 23.1 µM (≈ 10.4 µg/mL)

Question: What about the MBC [20] of the same molecule?
Answer: 46.2 µM (≈ 20.9 µg/mL)

Question: And the MIC [21]?
Answer: 23.1 µM (≈ 10.4 µg/mL)

Question: And the MFC [22]?
Answer: 23.1 µM (≈ 10.4 µg/mL)

Question: What about the MBC [23] of the same molecule?
Answer: 23.1 µM (≈ 10.4 µg/mL)

Question: And the MIC [24]?
Answer: 11.6 µM (≈ 5.24 µg/mL)

Question: What about the MBC [25] of the same molecule?
Answer: 46.2 µM (≈ 20.9 µg/mL)

Question: What about the MFC [26] of the same molecule?
Answer: 23.1 µM (≈ 10.4 µg/mL)

Question: And the MIC [27]?
Answer: 11.6 µM (≈ 5.24 µg/mL)

Question: What about the MIC [28] of the same molecule?
Answer: 17.3 µM (≈ 7.81 µg/mL)

Question: And the MIC [29]?
Answer: 23.1 µM (≈ 10.4 µg/mL)

Question: And the MIC [30]?
Answer: 17.3 µM (≈ 7.81 µg/mL)

Question: What about the MBC [31] of the same molecule?
Answer: 23.1 µM (≈ 10.4 µg/mL)

Question: And the MIC [32]?
Answer: 17.3 µM (≈ 7.81 µg/mL)
